# Source: ChEMBL document CHEMBL2321794, “Evaluation of difluoromethyl ketones as agonists of the γ-aminobutyric acid type B (GABAB) receptor” (J Med Chem, 2013)
# The source made the active and inactive calls. The rule behind the calls is not given here.
# Columns and labels:
# [1] = test system: HEK293; experiment: Cytotoxicity against HEK293 cells expressing human GABA-B B1/B2 receptor gene after 3 hrs by MTS assay; assay type: cell-based; conditions: hek293, 3 h
# Procedure, shortened: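 MTS viability in HEK293 cells stably expressing human GABA-B1/B2 with Cre-luc reporter: about 65000 cells/well plated overnight, treated 3 h at 37 °C, 5% CO2 in Optimem, in triplicate. CellTiter Aqueous One reagent then added for 1.5 h; absorbance read at 490 nm.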
# [2] = target: GABA-A receptor; alpha-1/beta-2/gamma-2 (Rattus norvegicus, UniProt P18508+P62813+P63138); experiment: Agonist activity at rat GABA-A alpha1beta2gamma2 receptor expressed in human TSA201 cells by whole cell voltage-clamp method; assay type: cell-based
# GABA-A receptor; alpha-1/beta-2/gamma-2, sequence (P18508 whole entry): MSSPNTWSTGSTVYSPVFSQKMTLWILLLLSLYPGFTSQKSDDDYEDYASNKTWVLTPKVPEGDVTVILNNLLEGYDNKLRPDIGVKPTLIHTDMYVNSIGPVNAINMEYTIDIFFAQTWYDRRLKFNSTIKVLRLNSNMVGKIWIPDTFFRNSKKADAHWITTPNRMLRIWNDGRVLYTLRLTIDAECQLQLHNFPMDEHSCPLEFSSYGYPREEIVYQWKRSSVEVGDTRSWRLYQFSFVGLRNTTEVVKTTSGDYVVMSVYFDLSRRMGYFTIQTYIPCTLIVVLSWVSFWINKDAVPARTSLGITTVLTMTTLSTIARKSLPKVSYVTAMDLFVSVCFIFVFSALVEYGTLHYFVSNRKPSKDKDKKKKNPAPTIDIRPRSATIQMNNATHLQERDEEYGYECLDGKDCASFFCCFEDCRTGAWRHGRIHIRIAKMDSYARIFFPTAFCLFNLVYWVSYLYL
# GABA-A receptor; alpha-1/beta-2/gamma-2, sequence (P62813 whole entry): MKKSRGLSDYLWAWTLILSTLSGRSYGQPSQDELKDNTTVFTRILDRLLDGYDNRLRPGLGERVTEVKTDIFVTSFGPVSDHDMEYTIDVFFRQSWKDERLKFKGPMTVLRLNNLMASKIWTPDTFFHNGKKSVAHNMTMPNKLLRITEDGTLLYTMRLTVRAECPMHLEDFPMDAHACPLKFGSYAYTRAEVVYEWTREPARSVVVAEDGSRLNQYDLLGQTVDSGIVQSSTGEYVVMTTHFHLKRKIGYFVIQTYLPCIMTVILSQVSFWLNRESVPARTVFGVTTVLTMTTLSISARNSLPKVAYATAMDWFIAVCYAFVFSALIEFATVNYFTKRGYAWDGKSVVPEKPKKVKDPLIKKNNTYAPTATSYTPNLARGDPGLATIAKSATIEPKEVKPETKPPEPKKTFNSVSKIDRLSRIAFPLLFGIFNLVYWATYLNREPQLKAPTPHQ
# GABA-A receptor; alpha-1/beta-2/gamma-2, sequence (P63138 whole entry): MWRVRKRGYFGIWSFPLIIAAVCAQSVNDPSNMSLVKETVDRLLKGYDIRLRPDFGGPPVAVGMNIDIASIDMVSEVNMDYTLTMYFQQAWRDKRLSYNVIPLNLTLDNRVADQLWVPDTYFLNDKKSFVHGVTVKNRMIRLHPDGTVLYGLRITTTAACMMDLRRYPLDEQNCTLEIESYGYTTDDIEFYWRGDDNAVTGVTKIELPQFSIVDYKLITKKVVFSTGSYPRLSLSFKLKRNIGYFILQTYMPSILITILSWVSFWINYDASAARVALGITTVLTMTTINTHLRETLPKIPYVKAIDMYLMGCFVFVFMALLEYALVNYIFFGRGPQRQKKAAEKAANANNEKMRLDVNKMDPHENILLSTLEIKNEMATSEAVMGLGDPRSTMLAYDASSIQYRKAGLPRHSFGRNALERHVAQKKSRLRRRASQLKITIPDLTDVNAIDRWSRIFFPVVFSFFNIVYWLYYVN
# Procedure, shortened: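 Whole-cell voltage clamp at rt, holding potential −60 mV, in tsA201 cells transiently transfected (calcium phosphate) with rat α1, β2, γ2s subunits plus GFP (1:1:5:1); recorded the day after replating. Compounds applied at 100 μM via gap-free protocol; currents compared with response to 100 μM GABA. Intracellular NMDG-Cl/CsCl pH 7.2; extracellular NaCl/HEPES pH 7.4; 1 kHz filtering and sampling.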
# [3] = target: GABA-B receptor (Homo sapiens, UniProt O75899+Q9UBS5); experiment: Agonist activity at human GABA-B B1/B2 receptor expressed in HEK293 cells assessed as inhibition of forskolin-stimulated cAMP accumulation after 3 hrs by luciferase reporter gene assay; assay type: functional, cell-based
# GABA-B receptor, sequence (Q9UBS5 whole entry): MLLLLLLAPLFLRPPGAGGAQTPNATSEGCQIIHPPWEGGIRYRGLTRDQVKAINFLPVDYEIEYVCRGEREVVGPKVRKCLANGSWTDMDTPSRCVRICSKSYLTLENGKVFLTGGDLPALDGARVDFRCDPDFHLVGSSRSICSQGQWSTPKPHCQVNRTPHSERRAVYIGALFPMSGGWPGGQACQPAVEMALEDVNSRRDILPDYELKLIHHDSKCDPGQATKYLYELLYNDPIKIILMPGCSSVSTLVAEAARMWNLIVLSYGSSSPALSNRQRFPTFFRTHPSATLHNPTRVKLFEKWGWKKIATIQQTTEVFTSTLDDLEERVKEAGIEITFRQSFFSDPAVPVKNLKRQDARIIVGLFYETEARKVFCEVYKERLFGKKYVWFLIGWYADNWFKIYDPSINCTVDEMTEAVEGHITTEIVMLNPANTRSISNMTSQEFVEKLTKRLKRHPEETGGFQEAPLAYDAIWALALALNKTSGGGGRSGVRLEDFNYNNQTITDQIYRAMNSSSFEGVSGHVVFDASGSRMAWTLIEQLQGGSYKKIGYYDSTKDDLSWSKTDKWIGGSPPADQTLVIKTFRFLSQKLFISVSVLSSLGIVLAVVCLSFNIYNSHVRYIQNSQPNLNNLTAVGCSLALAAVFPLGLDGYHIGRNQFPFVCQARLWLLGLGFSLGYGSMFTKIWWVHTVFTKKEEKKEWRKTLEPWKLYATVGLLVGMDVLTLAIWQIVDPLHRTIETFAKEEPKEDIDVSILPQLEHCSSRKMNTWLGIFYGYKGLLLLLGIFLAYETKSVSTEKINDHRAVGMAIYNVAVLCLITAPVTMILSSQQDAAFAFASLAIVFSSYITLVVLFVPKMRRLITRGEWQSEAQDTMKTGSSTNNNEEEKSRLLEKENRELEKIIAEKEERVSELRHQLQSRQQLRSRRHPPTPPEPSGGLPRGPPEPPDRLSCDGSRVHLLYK
# GABA-B receptor, sequence (O75899 whole entry): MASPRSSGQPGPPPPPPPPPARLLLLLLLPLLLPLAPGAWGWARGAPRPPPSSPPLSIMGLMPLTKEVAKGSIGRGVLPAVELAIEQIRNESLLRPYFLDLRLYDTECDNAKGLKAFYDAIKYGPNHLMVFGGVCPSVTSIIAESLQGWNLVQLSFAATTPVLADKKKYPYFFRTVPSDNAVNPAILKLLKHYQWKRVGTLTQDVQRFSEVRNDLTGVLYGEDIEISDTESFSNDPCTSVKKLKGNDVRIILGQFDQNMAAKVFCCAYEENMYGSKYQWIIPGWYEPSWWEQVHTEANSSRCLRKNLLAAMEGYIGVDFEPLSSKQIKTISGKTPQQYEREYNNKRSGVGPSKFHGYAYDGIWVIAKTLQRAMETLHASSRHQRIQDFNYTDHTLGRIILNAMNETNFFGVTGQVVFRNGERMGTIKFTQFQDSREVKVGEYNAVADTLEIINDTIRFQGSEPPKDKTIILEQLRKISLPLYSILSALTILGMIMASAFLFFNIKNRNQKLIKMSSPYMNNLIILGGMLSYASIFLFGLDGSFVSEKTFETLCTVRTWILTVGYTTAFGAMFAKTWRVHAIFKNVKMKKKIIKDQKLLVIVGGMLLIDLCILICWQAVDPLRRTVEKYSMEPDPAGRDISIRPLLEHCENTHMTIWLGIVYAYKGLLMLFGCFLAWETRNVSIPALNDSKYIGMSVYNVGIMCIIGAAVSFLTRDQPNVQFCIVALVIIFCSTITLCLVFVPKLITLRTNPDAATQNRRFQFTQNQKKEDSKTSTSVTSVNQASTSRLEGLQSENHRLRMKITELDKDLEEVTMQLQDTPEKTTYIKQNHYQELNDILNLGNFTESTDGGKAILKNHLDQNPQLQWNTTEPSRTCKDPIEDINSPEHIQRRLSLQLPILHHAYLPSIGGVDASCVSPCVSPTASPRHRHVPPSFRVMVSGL
# [4] = test system: Mus musculus; experiment: Anxiolytic activity in high alcohol preferring-2 mouse assessed as reduction of startle response under noise alone condition at 12.5 mg/kg, ip treated 25 mins prior to test; assay type: functional, organism-based; set-up: dose 12.5 mg/kg
# Procedure, shortened: (§1)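 Experimentally naive HAP2 mice (16 male, 16 female, 316–332 days old). Given ip at 10 mL/kg in 10% DMSO/45% (w/v) 2-hydroxypropyl-β-cyclodextrin in distilled water, 25 min before the test. Conditioning 24 h prior: 40 trials of 30 s, 7 W light paired with 0.5 s, 0.8 mA foot shock at 2 min intervals. Startle force in grams excluding body weight, 70–71 dB background, sexes pooled.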
# [5] = test system: Mus musculus; experiment: Anxiolytic activity in high alcohol preferring-2 mouse assessed as reduction of startle response under light and noise condition at 12.5 mg/kg, ip treated 25 mins prior to test; assay type: functional, organism-based; set-up: dose 12.5 mg/kg; procedure, shortened: as §1
# [6] = target: T1, GABA-A receptor; alpha-1/beta-2/gamma-2 (Rattus norvegicus) (UniProt P18508+P62813+P63138); experiment: Agonist activity at rat GABA-Aalpha1beta2gamma2 activity expressed in human TSA201 cells assessed as potentiation of 1 uM GABA-induced current amplitude at 100 uM by whole cell voltage-clamp method; assay type: cell-based
# Procedure, shortened: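 Modulation test on tsA201 cells expressing rat α1β2γ2s GABA-A receptor under whole-cell voltage clamp at −60 mV, rt: 1 μM GABA applied alone or simultaneously with 100 μM compound; current amplitude normalized, mean ± SE, N = 5 cells.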
# [7] = target: T1, GABA-A receptor; alpha-1/beta-2/gamma-2 (Rattus norvegicus); experiment: Agonist activity at rat GABA-Aalpha1beta2gamma2 activity expressed in human TSA201 cells assessed as potentiation of 100 uM GABA-induced current amplitude at 100 uM by whole cell voltage-clamp method; assay type: cell-based
# Procedure, shortened: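 Same whole-cell clamp setup (rat α1β2γ2s in tsA201, −60 mV, rt): 100 μM GABA, near-saturating, co-applied with 100 μM compound versus GABA alone; normalized current amplitude, mean ± SE, N = 5.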
# [8] = test system: Mus musculus; experiment: Anxiolytic activity in high alcohol preferring-2 mouse assessed as reduction of startle response under noise alone condition at 36 mg/kg, ip treated 25 mins prior to test; assay type: functional, organism-based; set-up: dose 36 mg/kg
# Procedure, shortened: (§2)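 HAP2 mice, experimentally naive (16 male, 16 female, 316–332 days old), given compound ip at 10 mL/kg in 10% DMSO/45% (w/v) 2-hydroxypropyl-β-cyclodextrin in water, 25 min before test. Conditioning: 40 trials of 30 s light paired with 0.5 s, 0.8 mA foot shock; test 24 h later. Startle force in grams on noise-alone and light + noise trials, 70–71 dB background; sexes pooled.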
# [9] = test system: Mus musculus; experiment: Anxiolytic activity in high alcohol preferring-2 mouse assessed as reduction of startle response under light and noise condition at 36 mg/kg, ip treated 25 mins prior to test; assay type: functional, organism-based; set-up: dose 36 mg/kg; procedure, shortened: as §2
# [10] = test system: Mus musculus; experiment: Anxiolytic activity in high alcohol preferring-2 mouse assessed as reduction of startle response under light and noise condition at 7.5 mg/kg, ip treated 25 mins prior to test; assay type: functional; conditions: route intraperitoneal
# Procedure, shortened: (§3)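 Male and female HAP2 mice (7 of each, 133–142 days old) with prior startle testing, prepulse testing and vehicle or drug injections, followed by a 15-day washout and counterbalancing. Dosed ip (10 mL/kg, distilled water vehicle) 25 min before the test session. Light (30 s, 7 W) was paired with foot shock (0.5 s, 0.8 mA; 40 trials) 24 h earlier. Startle force in grams, sexes pooled, mean ± SEM.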
# [11] = test system: Mus musculus; experiment: Anxiolytic activity in high alcohol preferring-2 mouse assessed as reduction of startle response under noise alone condition at 7.5 mg/kg, ip treated 25 mins prior to test; assay type: functional; conditions: route intraperitoneal; procedure, shortened: as §3
structure (smiles),measurement,setting,value
CC(=O)c1ccc(C(O)C(F)(F)C(=O)C23CC4CC(CC(C4)C2)C3)cc1 (stereo unspecified),Activity,[1],Non-toxic
CC1(C)C2CCC(C(O)C(F)(F)C(=O)c3ccc4c(c3)OCO4)C1C2 (racemic),Activity,[1],Toxic
CC(=O)c1ccc(C(O)C(F)(F)C(=O)C23CC4CC(CC(C4)C2)C3)cc1 (racemic) [listing 1 of 2 here],EC50,[2],> 100 µM
O=C(C12CC3CC(CC(C3)C1)C2)C(F)(F)C(O)/C=C/c1ccccc1 (racemic),EC50,[2],> 100 µM
same,EC50,[3],40 µM
CC(=O)c1ccc(C(O)CC(=O)C23CC4CC(CC(C4)C2)C3)cc1 (racemic),EC50,[3],> 100 µM
COc1ccc(C(O)C(F)(F)C(=O)c2ccc3ccccc3c2)cc1 (racemic),EC50,[2],> 100 µM
CCC/C=C/C(O)C(F)(F)C(=O)c1ccc2ccccc2c1 (racemic),EC50,[2],> 100 µM
C/C=C/C=C/C(O)C(F)(F)C(=O)c1ccc2ccccc2c1 (racemic),EC50,[2],> 100 µM
O=C(c1ccc2ccccc2c1)C(F)(F)C(O)C1CCCCC1 (racemic),EC50,[2],> 100 µM
C/C=C/C=C/C(O)C(F)(F)C(=O)/C=C/CCCC (racemic),EC50,[3],> 100 µM
CC(C)(C)c1cc(C(C)(C)C)c2c(c1)C(O)(C(F)(F)F)C(=O)O2 (racemic),Activity,[4],Active
same,EC50,[2],> 100 µM
same,Activity,[5],Active
CC(=O)c1ccc(C(O)C(F)(F)C(=O)C23CC4CC(CC(C4)C2)C3)cc1 (racemic) [listing 2 of 2 here],Activity,[6],inactive
same,Activity,[7],inactive
same,Activity,[8],Active
same,Activity,[9],Active
NCC(CC(=O)O)c1ccc(Cl)cc1 (racemic) [BACLOFEN],EC50,[2],> 100 µM
same,Activity,[10],26.3 g
same,Activity,[11],8.1 g
